Results gathered from unrelated publications.
Each line is one published result; the experiments were not run side by side.
Target: High affinity nerve growth factor receptor (NTRK1, Homo sapiens, UniProt P04629)

Compound	assay	setting	measurement	value
Cn1cncc1[C@](O)(COc1ccc(C#N)cc1-c1ccc(OC(F)(F)F)cc1)c1ccc(C#N)cc1	cell-free assay, competition with immobilised ligand	1 µM	remaining binding	91%
Cn1cc(-c2cccc(N3CCc4c(sc5c4CC(C)(C)C5)C3=O)c2CO)cc(Nc2ccncn2)c1=O	enzyme activity, inhibitor	1 µM	inhibition	11%
COc1cc(Nc2ncc(F)c(Nc3ccc4c(n3)NC(=O)C(C)(C)O4)n2)cc(OC)c1OC	binding	10 µM	inhibition	100%
Cc1nn(C)cc1-c1nc2c(N3CCN(Cc4ccc(Cl)cc4)CC3)c(Cl)cnc2[nH]1	binding, competition with immobilised ligand	1 µM	remaining binding	80%
O=c1[nH]c2ccccc2n1C1CCN(Cc2ccc(-c3[nH]c4cc5ncnc5cc4nc3-c3ccccc3)cc2)CC1	cell-free assay	0.5 µM	remaining signal	99.4%
Nc1ncc(-c2nc(N3CCOCC3)nc(N3CCOCC3)n2)c(C(F)F)n1	cell-free assay, competition with immobilised ligand	10 µM	remaining binding	78%
Cn1cc(-c2cc(F)cc(N3CCn4c(cc5c4CCCC5)C3=O)c2CO)cc(Nc2ccc(N3CCN(C4COC4)CC3)cn2)c1=O	enzyme activity, inhibitor	0.1 µM	inhibition	15%
C#Cc1n[nH]c2c(-c3cn([C@@H](C)c4ccccn4)c(=O)[nH]c3=O)cc(F)cc12	enzyme activity, inhibitor	0.1 µM	inhibition	11.2%
COc1ncccc1-c1cnn2ccc(N3CCN(C(=O)OC(C)C)CC3)nc12	binding, competition with immobilised ligand	1 µM	remaining binding	61%
CC(C)(C)c1cc(C=C(C#N)C#N)cc(Br)c1O	enzyme activity, inhibitor	0.5 µM	remaining activity	100%
C#Cc1n[nH]c2c(-c3cn([C@@H](C)c4ccccc4)c(=O)[nH]c3=O)cc(F)cc12	enzyme activity, inhibitor	0.1 µM	inhibition	5%
